Here are results for 9 compounds from ChEMBL document CHEMBL2417382, “Derivatives of grindelic acid: from a non-active natural diterpene to synthetic antitumor derivatives” (2013).

Holding throughout (format): functional
For one assay, the system named is WiDr. Put plainly: Antiproliferative activity against human WiDr cells after 48 hrs by SRB assay. An outline of the steps: (§1)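 Cells grown in RPMI 1640 with 5% heat-inactivated FCS and 2 mM L-glutamine. Seeded per well at 20,000 (WiDr), 15,000 (T-47D) or 10,000 (HeLa, SW1573, HBL-100). Dosing started the day after plating, in triplicate at 1–100 µM, with 0.25% DMSO as the vehicle control. After 48 h, TCA fixation, SRB staining and OD at 492 nm. Percentage growth calculated against untreated cells from OD at T0 and end, using NCI formulas.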

Another assay concerns T47D. Put plainly: Antiproliferative activity against human T47D cells after 48 hrs by SRB assay. An outline of the steps:
as §1

Another assay concerns HeLa. Put plainly: Antiproliferative activity against human HeLa cells after 48 hrs by SRB assay. An outline of the steps:
as §1

For another assay, the system named is SW1573. Nature of the assay: Antiproliferative activity against human SW1573 cells after 48 hrs by SRB assay. The following applies: SW1573, 48 h. A digest of the protocol: as §1
A further assay has as its system HBL-100. Put plainly: Antiproliferative activity against human HBL100 cells after 48 hrs by SRB assay. The following applies: HBL-100, 48 h. An outline of the steps: as §1

Activity calls are given as the source filed them. The rule behind the calls is not given here.

On to `CC1=CC[C@H]2C(C)(C)CCC[C@]2(C)[C@@]12CC[C@@](C)(CC(=O)N(Cc1ccccc1)C(C)(C)C(=O)NC1CCCCC1)O2`, for which the GI50 in the assay with WiDr came out at 5.1 µM; in the assay on T47D, 4.4 µM; in the assay with HeLa it was 4.7 µM; in the assay on SW1573, 3.6 µM; in the assay with HBL-100, 3.7 µM.
The corresponding values for `CC1=CC[C@H]2C(C)(C)CCC[C@]2(C)[C@@]12CC[C@@](C)(CC=O)O2` are 15 µM, 26 µM, 17 µM, 17 µM and 14 µM.
For `C#Cc1cccc(-c2cn(CC[C@]3(C)CC[C@@]4(O3)C(C)=CC[C@H]3C(C)(C)CCC[C@@]34C)nn2)c1`, the GI50 in the assay on WiDr, in the assay with T47D, in the assay with HeLa, in the assay on SW1573 and with HBL-100 was above 100 µM in each case.
Turning to `CC1=CC[C@H]2C(C)(C)CCC[C@]2(C)[C@@]12CC[C@@](C)(CC(=O)N(Cc1ccccc1)C(C)(C)C(=O)NC(C)(C)C(C)(C)C)O2`, the GI50 in the assay on WiDr was 49 µM; in the assay with T47D, 40 µM; in the assay on HeLa it was 30 µM; in the assay on SW1573, 14 µM; with HBL-100, 10 µM.
On the same counts, the results for `CC1=CC[C@H]2C(C)(C)CCC[C@]2(C)[C@@]12CC[C@@](C)(CCn1cc(C[C@]3(C)CC[C@@]4(O3)C(C)=CC[C@H]3C(C)(C)CCC[C@@]34C)nn1)O2` are “inactive”, 17 µM, 17 µM, 11 µM and 9.3 µM.
As for `CC1=CC[C@H]2C(C)(C)CCC[C@]2(C)[C@@]12CC[C@@](C)(CC(=O)N(Cc1ccccc1)C(C)(C)C(=O)NCCN1CCOCC1)O2`, the GI50 in the assay on WiDr turned out to be 12 µM; in the assay with T47D it was 19 µM; in the assay with HeLa it was 18 µM; in the assay on SW1573, 16 µM; with HBL-100 it was 16 µM.
Regarding `CC1=CC[C@H]2C(C)(C)CCC[C@]2(C)[C@@]12CC[C@@](C)(C/C=C/CO)O2`, the 50% growth inhibitory concentration (GI50) with WiDr came to 17 µM; in the assay on T47D, 17 µM; with HeLa, 18 µM; in the assay on SW1573 it was 17 µM; with HBL-100, 17 µM.
Take `CC1=CC[C@H]2C(C)(C)CCC[C@]2(C)[C@@]12CC[C@@](C)(CCOC(=O)n1ccnc1)O2`: the GI50 in the assay with WiDr came out at 13 µM; in the assay with T47D it was 17 µM; with HeLa it was 18 µM; with SW1573, 17 µM; with HBL-100, 16 µM.
With `CC1=CC[C@H]2C(C)(C)CCC[C@]2(C)[C@@]12CC[C@@](C)(C/C=C(\C)CO)O2`, the concentration for 50% growth inhibition (GI50) with WiDr worked out at 19 µM; in the assay on T47D it was 15 µM; in the assay with HeLa, 16 µM; in the assay on SW1573, 18 µM; in the assay on HBL-100, 16 µM.
